Laboratory results: ChEMBL document CHEMBL1154716, “Synthesis of some new S-triazine based chalcones and their derivatives as potent antimicrobial agents” (2010)
In brackets after ≈: the same amount, converted by molar mass. Activity calls are given as the source filed them. The rule behind the calls is not given here.

What was measured:
[1] = tested on: Bacillus cereus; test: Antimicrobial activity against Bacillus cereus at 10 ug/disk after 24 hrs by disk diffusion assay; type: functional
In short: (§1)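 Disc diffusion on 4 mm filter discs. Bacteria are grown overnight in LB at 28 C, then adjusted in saline to 1.0 × 10^5 cfu/ml. The suspension is mixed into top agar over peptone agar plates. Plates are incubated 24 h at 28 C, and growth-inhibition zone diameter is measured. Streptomycin and ampicillin controls are applied from a 1 mg/ml stock. Tests are done in duplicate.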

[2] = tested on: Micrococcus flavus; test: Antimicrobial activity against Micrococcus flavus at 10 ug/disk after 24 hrs by disk diffusion assay; type: functional; in short: as §1
[3] = tested on: Staphylococcus aureus; test: Antimicrobial activity against Staphylococcus aureus at 10 ug/disk after 24 hrs by disk diffusion assay; type: functional; in short: as §1
[4] = tested on: Escherichia coli; test: Antimicrobial activity against Escherichia coli at 10 ug/disk after 24 hrs by disk diffusion assay; type: functional; in short: as §1
[5] = tested on: Pseudomonas aeruginosa; test: Antimicrobial activity against Pseudomonas aeruginosa at 10 ug/disk after 24 hrs by disk diffusion assay; type: functional; in short: as §1
[6] = tested on: Enterobacter cloacae; test: Antimicrobial activity against Enterobacter cloacae at 10 ug/disk after 24 hrs by disk diffusion assay; type: functional; in short: as §1
[7] = tested on: Salmonella typhimurium; test: Antimicrobial activity against Salmonella Typhimurium at 10 ug/disk after 24 hrs by disk diffusion assay; type: functional, organism-based; conditions: Salmonella enterica subsp. enterica serovar Typhimurium; in short: as §1
[8] = tested on: Listeria monocytogenes; test: Antimicrobial activity against Listeria monocytogenes at 10 ug/disk after 24 hrs by disk diffusion assay; type: functional; in short: as §1
[9] = tested on: Bacillus cereus; test: Antimicrobial activity against Bacillus cereus at 1 umol/disk after 24 hrs by disk diffusion assay; type: functional; in short: as §1
[10] = tested on: Micrococcus flavus; test: Antimicrobial activity against Micrococcus flavus at 1 umol/disk after 24 hrs by disk diffusion assay; type: functional; in short: as §1
[11] = tested on: Staphylococcus aureus; test: Antimicrobial activity against Staphylococcus aureus at 1 umol/disk after 24 hrs by disk diffusion assay; type: functional; in short: as §1
[12] = tested on: Escherichia coli; test: Antimicrobial activity against Escherichia coli at 1 umol/disk after 24 hrs by disk diffusion assay; type: functional; in short: as §1
[13] = tested on: Pseudomonas aeruginosa; test: Antimicrobial activity against Pseudomonas aeruginosa at 1 umol/disk after 24 hrs by disk diffusion assay; type: functional; in short: as §1
[14] = tested on: Enterobacter cloacae; test: Antimicrobial activity against Enterobacter cloacae at 1 umol/disk after 24 hrs by disk diffusion assay; type: functional; in short: as §1
[15] = tested on: Salmonella typhimurium; test: Antimicrobial activity against Salmonella Typhimurium at 1 umol/disk after 24 hrs by disk diffusion assay; type: functional, organism-based; conditions: Salmonella enterica subsp. enterica serovar Typhimurium; in short: as §1
[16] = tested on: Listeria monocytogenes; test: Antimicrobial activity against Listeria monocytogenes at 1 umol/disk after 24 hrs by disk diffusion assay; type: functional; in short: as §1
[17] = tested on: Bacillus cereus; test: Antimicrobial activity against Bacillus cereus at 1 umol/spot after 18 hrs by TLC-bioautographic method; type: functional
In short: (§2)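 TLC bioautography. Samples are spotted on silica gel TLC plates, then sprayed with bacteria (1.0 × 10^5 cfu/ml) in tryptic soy broth. Plates are incubated 18 h at 37 C and sprayed with 3% aqueous p-iodonitrotetrazolium violet. After a further 3 h, growth is stopped with 70% EtOH. White zones on a pink background are scored as inhibition-zone diameter with standard errors.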

[18] = tested on: Micrococcus flavus; test: Antimicrobial activity against Micrococcus flavus at 1 umol/spot after 18 hrs by TLC-bioautographic method; type: functional; in short: as §2
[19] = tested on: Staphylococcus aureus; test: Antimicrobial activity against Staphylococcus aureus at 1 umol/spot after 18 hrs by TLC-bioautographic method; type: functional; in short: as §2
[20] = tested on: Escherichia coli; test: Antimicrobial activity against Escherichia coli at 1 umol/spot after 18 hrs by TLC-bioautographic method; type: functional; in short: as §2
[21] = tested on: Pseudomonas aeruginosa; test: Antimicrobial activity against Pseudomonas aeruginosa at 1 umol/spot after 18 hrs by TLC-bioautographic method; type: functional; in short: as §2
[22] = tested on: Enterobacter cloacae; test: Antimicrobial activity against Enterobacter cloacae at 1 umol/spot after 18 hrs by TLC-bioautographic method; type: functional; in short: as §2
[23] = tested on: Salmonella typhimurium; test: Antimicrobial activity against Salmonella Typhimurium at 1 umol/spot after 18 hrs by TLC-bioautographic method; type: functional, Salmonella enterica subsp. enterica serovar Typhimurium; in short: as §2
[24] = tested on: Listeria monocytogenes; test: Antimicrobial activity against Listeria monocytogenes at 1 umol/spot after 18 hrs by TLC-bioautographic method; type: functional; in short: as §2
[25] = tested on: Bacillus cereus; test: Antimicrobial activity against Bacillus cereus after 24 hrs by microdilution technique; type: functional
In short: (§3)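 Broth microdilution in LB medium. Inoculum is 1.0 × 10^4 cfu per well, from a saline-adjusted suspension of 1.0 × 10^5 cfu/ml. Compounds are dissolved in DMSO. Incubated 24 h at 28 C. MIC is the lowest concentration with no visible growth under a binocular microscope. MBC is read by subculture into fresh broth for 72 h, with no growth taken as 99.5% kill. OD is read at 655 nm.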

[26] = tested on: Micrococcus flavus; test: Antimicrobial activity against Micrococcus flavus after 24 hrs by microdilution technique; type: functional; in short: as §3
[27] = tested on: Staphylococcus aureus; test: Antimicrobial activity against Staphylococcus aureus after 24 hrs by microdilution technique; type: functional; in short: as §3
[28] = tested on: Escherichia coli; test: Antimicrobial activity against Escherichia coli after 24 hrs by microdilution technique; type: functional; in short: as §3
[29] = tested on: Pseudomonas aeruginosa; test: Antimicrobial activity against Pseudomonas aeruginosa after 24 hrs by microdilution technique; type: functional; in short: as §3
[30] = tested on: Enterobacter cloacae; test: Antimicrobial activity against Enterobacter cloacae after 24 hrs by microdilution technique; type: functional; in short: as §3
[31] = tested on: Salmonella typhimurium; test: Antimicrobial activity against Salmonella Typhimurium after 24 hrs by microdilution technique; type: functional, Salmonella enterica subsp. enterica serovar Typhimurium; conditions: Salmonella enterica; in short: as §3
[32] = tested on: Listeria monocytogenes; test: Antimicrobial activity against Listeria monocytogenes after 24 hrs by microdilution technique; type: functional; in short: as §3

Compound | inhibition zone (IZ) [1] | inhibition zone (IZ) [2] | inhibition zone (IZ) [3] | inhibition zone (IZ) [5] | inhibition zone (IZ) [6] | inhibition zone (IZ) [7] | inhibition zone (IZ) [8] | inhibition zone (IZ) [9] | inhibition zone (IZ) [10] | inhibition zone (IZ) [11] | inhibition zone (IZ) [12] | inhibition zone (IZ) [13] | inhibition zone (IZ) [14] | inhibition zone (IZ) [15] | inhibition zone (IZ) [16] | inhibition zone (IZ) [17] | inhibition zone (IZ) [18] | inhibition zone (IZ) [19] | inhibition zone (IZ) [20] | inhibition zone (IZ) [21] | other results
O=C(/C=C/c1ccc([N+](=O)[O-])cc1)c1ccc(Nc2nc(Nc3ccccc3)nc(Nc3ccccc3)n2)cc1 | inactive | inactive | inactive | inactive | inactive | inactive | inactive | inactive | inactive | inactive | 0.03 millimeter | inactive | inactive | inactive | inactive | inactive | 0.05 millimeter | inactive | inactive | inactive | zone of inhibition at 10 µg/disc ([4]; read-out: IZ): 6 mm; inhibition zone (IZ) [22]: 0.09 millimeter; inhibition zone (IZ) [23]: 0.08 millimeter; inhibition zone (IZ) [24]: 0.07 millimeter; MBC [25]: 378 µM (≈ 200 µg/mL); MIC [25]: 189 µM (≈ 100 µg/mL); MBC [26]: 378 µM (≈ 200 µg/mL); MIC [26]: 189 µM (≈ 100 µg/mL); MBC [27]: 756 µM (≈ 400 µg/mL); MIC [27]: 378 µM (≈ 200 µg/mL); MBC [28]: 378 µM (≈ 200 µg/mL); MIC [28]: 189 µM (≈ 100 µg/mL); MBC [29]: 756 µM (≈ 400 µg/mL); MIC [29]: 378 µM (≈ 200 µg/mL); MBC [30]: 378 µM (≈ 200 µg/mL); MIC [30]: 189 µM (≈ 100 µg/mL); MBC [31]: 756 µM (≈ 400 µg/mL); MIC [31]: 378 µM (≈ 200 µg/mL); MBC [32]: 756 µM (≈ 400 µg/mL); MIC [32]: 378 µM (≈ 200 µg/mL)
Nc1nc(-c2ccc(Nc3nc(Nc4ccccc4)nc(Nc4ccccc4)n3)cc2)cc(-c2ccc([N+](=O)[O-])cc2)n1 | inactive | inactive | inactive | inactive | inactive | inactive | inactive | inactive | inactive | inactive | inactive | inactive | inactive | inactive | inactive | inactive | 0.07 millimeter | inactive | inactive | inactive | inhibition zone (IZ) [4]: inactive; inhibition zone (IZ) [22]: inactive; inhibition zone (IZ) ([23]; Salmonella enterica subsp. enterica serovar Typhimurium): inactive; inhibition zone (IZ) [24]: 0.1 millimeter; MBC [25]: 352 µM (≈ 200 µg/mL); MIC [25]: 176 µM (≈ 100 µg/mL); MBC [26]: 704 µM (≈ 400 µg/mL); MIC [26]: 352 µM (≈ 200 µg/mL); MBC [27]: 352 µM (≈ 200 µg/mL); MIC [27]: 176 µM (≈ 100 µg/mL); MBC [28]: 352 µM (≈ 200 µg/mL); MIC [28]: 176 µM (≈ 100 µg/mL); MBC [29]: 704 µM (≈ 400 µg/mL); MIC [29]: 352 µM (≈ 200 µg/mL); MBC [30]: 352 µM (≈ 200 µg/mL); MIC [30]: 176 µM (≈ 100 µg/mL); MBC [31]: 704 µM (≈ 400 µg/mL); MIC [31]: 352 µM (≈ 200 µg/mL); MBC [32]: 704 µM (≈ 400 µg/mL); MIC [32]: 704 µM (≈ 400 µg/mL)
